Experimental data: ChEMBL document CHEMBL1687898, “Structure-activity relationships in glycosylated 2-phenyl-indoles, 2-phenyl-benzo[b]thiophenes and 2-phenyl-benzo[b]furans as DNA binding and potential antitumor agents” (Bioorg Med Chem, 2011)

What was measured:
[1] = tested on: HT-29; assay: Cytotoxicity against human HT-29 cells by MTS assay; assay type: functional, cell-based
How it was run: (§1)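 Cells kept in DMEM high glucose with 10% FBS and 2 mM L-glutamine, 37 °C, 5% CO2, and seeded at 1 × 10⁴ cells/well. After 24 h, switched to serum-free DMEM-F12 with albumin, transferrin and insulin, with or without compound. Incubated 3 days at 37 °C in triplicate to quintuplicate wells. MTS added for 2–2.5 h and read at 490 nm. Viability given as % of media-only control. IC50 from Boltzmann nonlinear regression.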

[2] = tested on: HT-29; assay: Cytotoxicity against human HT-29 cells assessed as cell viability at 25 uM by MTS assay; assay type: functional; conditions: read-out: Activity; how it was run: as §1
[3] = tested on: MCF7; assay: Cytotoxicity against human MCF7 cells assessed as cell viability at 25 uM by MTS assay; assay type: functional; conditions: read-out: Activity; how it was run: as §1
[4] = tested on: HepG2; assay: Cytotoxicity against human HepG2 cells assessed as cell viability at 25 uM by MTS assay; assay type: functional; conditions: read-out: Activity; how it was run: as §1
[5] = tested on: HepG2; assay: Cytotoxicity against human HepG2 cells by MTS assay; assay type: functional, cell-based; how it was run: as §1
[6] = tested on: Nucleic Acid; assay: Displacement of ethidium bromide from herring sperm DNA assessed as remaining ethidium bromide at 100 uM by FID assay; assay type: nucleic-acid assay; conditions: Clupeidae
[7] = tested on: Nucleic Acid; assay: Displacement of ethidium bromide from herring sperm DNA assessed as remaining ethidium bromide at 50 uM by FID assay; assay type: nucleic-acid assay; conditions: Clupeidae
How it was run: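 Single-point FID. Read EtBr (5 µM) in BPE buffer (pH 7.0), exc 520 nm, em 540–700 nm, then read again with sheared herring sperm DNA added; the intensity difference is 100%. Compound added from 10 mM DMSO stock to a final 50 µM, equilibrated ~3 min, rescanned until steady. % EtBr remaining is the mean of triplicates.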

[8] = tested on: Nucleic Acid; assay: Displacement of ethidium bromide from herring sperm DNA assessed as remaining ethidium bromide at 20 uM by FID assay; assay type: nucleic-acid assay; conditions: Clupeidae
[9] = tested on: Nucleic Acid; assay: Displacement of ethidium bromide from herring sperm DNA assessed as compound concentration required to 50% fluorescence loss of EtBr by FID assay; assay type: nucleic-acid assay; conditions: Clupeidae
How it was run: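 Multiple-point FID in the same system: 0.2 µL aliquots of 10 mM DMSO stock added stepwise, fluorescence read after each addition, until 50% loss of EtBr fluorescence. Apparent binding constant K_Ligand = K_EtBr × [EtBr]/[Ligand]50%.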

[10] = tested on: MCF7; assay: Cytotoxicity against human MCF7 cells by MTS assay; assay type: functional, cell-based; how it was run: as §1
[11] = tested on: HepG2; assay: Cytotoxicity against human HepG2 cells assessed as cell viability at 100 uM by MTS assay; assay type: functional; conditions: read-out: Activity
[12] = tested on: MCF7; assay: Cytotoxicity against human MCF7 cells assessed as cell viability at 100 uM by MTS assay; assay type: functional; conditions: read-out: Activity
[13] = tested on: HT-29; assay: Cytotoxicity against human HT-29 cells assessed as cell viability at 100 uM by MTS assay; assay type: functional; conditions: read-out: Activity

Structure (SMILES)	IC50 [1]	viability at 25 µM [2]	viability at 25 µM [3]	viability at 25 µM [4]	IC50 [5]	Activity [6]	Activity [7]	Activity [8]	Activity [9]	IC50 [10]	viability at 100 µM [11]	viability at 100 µM [12]	viability at 100 µM [13]
CC(=O)O[C@@H]1CC[C@H](OCCCc2c(-c3ccccc3)sc3ccccc23)O[C@H]1C	10.2 µM	9%	47%	72%									
CC(=O)O[C@@H]1CC[C@@H](OCC#Cc2c(-c3ccccc3)oc3ccccc23)O[C@H]1C	10.7 µM	9%	78%	15%	20.9 µM								
C[C@@H]1O[C@@H](OCC#Cc2c(-c3ccccc3)sc3ccccc23)CC[C@@H]1OC(=O)c1ccccc1		81%	100%	99%									
C[C@@H]1O[C@@H](OCC#Cc2c(-c3ccccc3)oc3ccccc23)CC[C@@H]1N						68.5%	68.5%						
C[C@@H]1O[C@H](OCC#Cc2c(-c3ccccc3)sc3ccccc23)CC[C@H]1O	12.8 µM	2%	23%	7%	13.6 µM		99.9%						
CC(=O)O[C@@H]1CC[C@H](OCCCc2c(-c3ccccc3)oc3ccccc23)O[C@H]1C	17.8 µM	19%	53%	42%									
Cc1ccc(S(=O)(=O)n2c(-c3ccccc3)c(C#CCO[C@@H]3CC[C@H](N)[C@H](C)O3)c3ccccc32)cc1	5.3 µM	< 1%	< 1%	< 1%	5 µM		19.8%	> 100%	55 µM	5.3 µM			
CC(=O)O[C@@H]1CC[C@@H](OCC#Cc2c(-c3ccccc3)sc3ccccc23)O[C@H]1C	10 µM	< 1%	40%	8%	15.7 µM								
C[C@@H]1O[C@@H](OCC#Cc2c(-c3ccccc3)sc3ccccc23)CC[C@H]1N	5.3 µM	< 1%	< 1%	< 1%	4.7 µM					6.6 µM			
C[C@@H]1O[C@@H](OCC#Cc2c(-c3ccccc3)sc3ccccc23)CC[C@@H]1N						79.9%	79.9%						
CC(=O)O[C@@H]1CC[C@H](OCC#Cc2c(-c3ccccc3)oc3ccccc23)O[C@H]1C	11.8 µM	8%	24%	5%	19.2 µM								
OCCCc1c(-c2ccccc2)sc2ccccc12	16.3 µM	< 1%	79%	87%							< 1%	< 1%	< 1%
C[C@@H]1O[C@@H](OCC#Cc2c(-c3ccccc3)sc3ccccc23)CC[C@@H]1O	13.4 µM	10%	56%	10%	15.6 µM								
C[C@@H]1O[C@H](OCC#Cc2c(-c3ccccc3)oc3ccccc23)CC[C@@H]1N	5.4 µM	< 1%	< 1%	< 1%	6.7 µM		26.9%	> 100%	55 µM	8.3 µM			
C[C@@H]1O[C@@H](OCC#Cc2c(-c3ccccc3)oc3ccccc23)CC[C@H]1O	13.1 µM	3%	38%	< 1%	15.3 µM		96.7%						
C[C@@H]1O[C@@H](OCCCc2c(-c3ccccc3)oc3ccccc23)CC[C@H]1O	16.9 µM	25%	65%	62%									
CC(=O)O[C@@H]1CC[C@H](OCC#Cc2c(-c3ccccc3)sc3ccccc23)O[C@H]1C	7.2 µM	< 1%	27%	< 1%	12.3 µM								
C[C@@H]1O[C@H](OCC#Cc2c(-c3ccccc3)sc3ccccc23)CC[C@@H]1N	4.6 µM	< 1%	< 1%	< 1%	4.9 µM		26.6%		45 µM	7.7 µM			
C[C@@H]1O[C@@H](OCCCc2c(-c3ccccc3)sc3ccccc23)CC[C@@H]1N	8.2 µM	< 1%	< 1%	< 1%	7.5 µM	51.9%				11.8 µM			
C[C@@H]1O[C@@H](OCC#Cc2c(-c3ccccc3)sc3ccccc23)CC[C@H]1OC=O	7.7 µM		37%	< 1%	17.4 µM								
Cc1ccc(S(=O)(=O)n2c(-c3ccccc3)c(C#CCO[C@H]3CC[C@@H](O)[C@H](C)O3)c3ccccc32)cc1		54%	40%	27%			111%						
C[C@@H]1O[C@@H](OCCCc2c(-c3ccccc3)oc3ccccc23)CC[C@@H]1N	6.9 µM	< 1%	< 1%	< 1%	7.7 µM	43.5%				13.8 µM			
C[C@@H]1O[C@@H](OCC#Cc2c(-c3ccccc3)sc3ccccc23)CC[C@@H]1OC=O	12.6 µM	2%	59%	17%	19.8 µM								
C[C@@H]1O[C@H](OCC#Cc2c(-c3ccccc3)oc3ccccc23)CC[C@H]1O	12.4 µM	7%	29%	6%	22.3 µM		103%						
C[C@@H]1O[C@@H](OCC#Cc2c(-c3ccccc3)sc3ccccc23)CC[C@H]1O	11.1 µM	6%	51%	25%	16.4 µM		103%						
Cc1ccc(S(=O)(=O)n2c(-c3ccccc3)c(C#CCO[C@@H]3CC[C@@H](O)[C@H](C)O3)c3ccccc32)cc1		24%	33%	5%	18.6 µM		109%						
C[C@@H]1O[C@@H](OCCCc2c(-c3ccccc3)sc3ccccc23)CC[C@H]1O	15.3 µM	19%	68%	84%									
OCCCc1c(-c2ccccc2)oc2ccccc12		76%	94%	91%							< 1%	16%	< 1%
Cc1ccc(S(=O)(=O)n2c(-c3ccccc3)c(C#CCO[C@H]3CC[C@H](N)[C@H](C)O3)c3ccccc32)cc1							38.6%						
